# Assay results collected from several papers.
# Compare with care: the assays were run in different laboratories.
# Target: Interleukin-1 receptor-associated kinase 4 (IRAK4, Homo sapiens, UniProt Q9NWZ3)
# Sequence (Q9NWZ3 1-460, as in one of the studies): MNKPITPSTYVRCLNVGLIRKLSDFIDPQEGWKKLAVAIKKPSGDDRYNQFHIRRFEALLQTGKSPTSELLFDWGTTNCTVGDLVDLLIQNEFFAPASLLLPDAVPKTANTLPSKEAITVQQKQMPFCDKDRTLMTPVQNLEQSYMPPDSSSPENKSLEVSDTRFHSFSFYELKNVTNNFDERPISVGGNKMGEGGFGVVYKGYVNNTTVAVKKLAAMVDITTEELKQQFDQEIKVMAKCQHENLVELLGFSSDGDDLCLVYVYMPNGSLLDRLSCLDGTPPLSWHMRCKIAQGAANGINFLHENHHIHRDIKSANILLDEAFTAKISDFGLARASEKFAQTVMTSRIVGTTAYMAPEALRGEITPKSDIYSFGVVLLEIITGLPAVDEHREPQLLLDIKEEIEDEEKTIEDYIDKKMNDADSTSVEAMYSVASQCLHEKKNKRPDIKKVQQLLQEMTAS
Compound,test,setting,quantity,result
CS(=O)(=NC#N)c1ccccc1Nc1nc(Nc2ccc(CO)nc2)ncc1Cl (centres unmarked),"enzyme activity, inhibitor, radiometric",1 µM,remaining activity,3.01%
C#Cc1cc(-c2cc(Nc3nc(N[C@@H](C)c4ccc(F)cn4)ncc3Cl)n[nH]2)ccc1C=O,"enzyme activity, inhibitor",0.2 µM,inhibition,10.1%
CS(=O)(=O)c1ccccc1Nc1nc(Nc2ccnc(CO)c2)ncc1Cl,"enzyme activity, inhibitor, radiometric",1 µM,remaining activity,13.4%
C=CC(=O)N1CCC[C@@H](n2nc(-c3ccc(Oc4ccccc4)cc3)c3c(N)ncnc32)C1,"enzyme activity, inhibitor",1 µM,inhibition,22%
CN1CCN(C(=O)c2ccc(NC(=O)Nc3ccc(N(C)c4ccnc(Nc5ccc(CS(C)(=O)=O)cc5)n4)cc3)cc2)CC1,binding,1 µM,remaining binding,52%
C1=C/COCc2cc(ccc2OCCN2CCCC2)Nc2nccc(n2)-c2cccc(c2)COC/1,cell-free assay,0.1 µM,remaining signal,56%
Cc1ccc(NC(=O)c2ccnc(C(F)(F)F)c2)cc1-c1cc(OCCO)nc(N2CCOCC2)c1,binding,1 µM,remaining binding,100%
Cc1cc(O)c(-c2ccc([C@@H](C)CN(C)C)cc2)c2c1[nH]c(=O)c1sccc12,"enzyme activity, inhibitor",0.1 µM,inhibition,1.9%
C#Cc1cnc(Nc2ccc(CO)nc2)nc1Nc1ccccc1S(C)(=O)=NC#N (centres unmarked),"enzyme activity, inhibitor, radiometric",1 µM,remaining activity,0.79%
CC#CC(=O)N1CCC[C@H]1c1nc(-c2ccc(C(=O)Nc3ccccn3)cc2)c2c(N)nccn12,"enzyme activity, inhibitor",1 µM,inhibition,16%
CCCCC(=O)Nc1ccc(-c2ccc3ncn(CCC)c(=O)c3c2)cn1,"binding, competition with immobilised ligand",0.5 µM,remaining binding,93%
